Laboratory results from ChEMBL document CHEMBL4840315, “Δ9-cis-Tetrahydrocannabinol: Natural Occurrence, Chirality, and Pharmacology” (J Nat Prod, 2021).
pIC50: −log10 of the molar value. Activity calls are given as the source filed them.

Key:
[1] = biological target: T1, Fatty-acid amide hydrolase 1 (Homo sapiens, UniProt O00519); assay: Inhibition of FAAH (unknown origin) in human U-937 cells using [ethanolamine-1-3H]AEA as substrate preincubated for 30 mins followed by substrate addition measured after 15 mins by liquid scintillation spectroscopy; format: cell-based
T1 sequence (O00519 whole entry): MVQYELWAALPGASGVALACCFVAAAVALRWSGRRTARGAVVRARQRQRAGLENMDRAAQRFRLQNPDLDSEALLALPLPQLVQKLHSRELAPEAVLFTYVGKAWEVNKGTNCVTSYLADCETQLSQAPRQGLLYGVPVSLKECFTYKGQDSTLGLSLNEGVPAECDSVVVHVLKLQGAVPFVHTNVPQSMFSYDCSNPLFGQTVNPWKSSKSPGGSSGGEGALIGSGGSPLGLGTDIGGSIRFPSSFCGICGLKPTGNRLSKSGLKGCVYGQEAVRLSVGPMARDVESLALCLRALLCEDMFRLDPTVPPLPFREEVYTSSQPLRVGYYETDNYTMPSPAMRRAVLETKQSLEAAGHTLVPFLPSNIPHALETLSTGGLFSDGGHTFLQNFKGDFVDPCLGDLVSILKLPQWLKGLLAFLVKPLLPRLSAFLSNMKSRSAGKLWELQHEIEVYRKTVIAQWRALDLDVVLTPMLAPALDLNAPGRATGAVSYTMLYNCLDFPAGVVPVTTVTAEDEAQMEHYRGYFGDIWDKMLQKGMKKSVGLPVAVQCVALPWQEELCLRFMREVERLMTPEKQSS
In short: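 U937 cell homogenate (100 μg) in 10 mM Tris-HCl, 1 mM EDTA, 0.1% fatty-acid-free BSA, pH 8. Compound preincubated 30 min at 37 °C, then 100 nM AEA with 1 nM [ethanolamine-1-3H]AEA tracer added for 15 min at 37 °C. Stopped with cold CHCl3/MeOH (1:1); tritium counted in aqueous phase.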

Monoglyceride lipase = biological target: T2, Monoglyceride lipase (Homo sapiens, UniProt Q99685); assay: Inhibition of MAGL (unknown origin) in human U-937 cells using [ethanolamine-1-3H]AEA as substrate preincubated for 30 mins followed by substrate addition measured after 15 mins by liquid scintillation spectroscopy; format: cell-based
T2 sequence (Q99685 whole entry): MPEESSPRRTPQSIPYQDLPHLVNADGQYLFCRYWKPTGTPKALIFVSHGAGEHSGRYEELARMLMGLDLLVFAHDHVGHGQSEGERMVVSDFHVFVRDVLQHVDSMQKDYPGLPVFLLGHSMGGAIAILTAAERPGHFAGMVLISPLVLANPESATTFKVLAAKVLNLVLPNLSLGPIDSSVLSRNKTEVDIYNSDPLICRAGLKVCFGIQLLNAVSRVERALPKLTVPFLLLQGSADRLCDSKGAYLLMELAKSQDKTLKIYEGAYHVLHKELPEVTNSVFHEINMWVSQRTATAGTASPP

[2] = biological target: T3, Monoacylglycerol lipase ABHD6 (Homo sapiens, UniProt Q9BV23); assay: Inhibition of human ABHD6 transfected in HEK293 cells using 2-OG as substrate preincubated for 30 mins followed by substrate addition measured after 5 mins by liquid scintillation spectroscopy; format: cell-based
T3 sequence (Q9BV23 whole entry): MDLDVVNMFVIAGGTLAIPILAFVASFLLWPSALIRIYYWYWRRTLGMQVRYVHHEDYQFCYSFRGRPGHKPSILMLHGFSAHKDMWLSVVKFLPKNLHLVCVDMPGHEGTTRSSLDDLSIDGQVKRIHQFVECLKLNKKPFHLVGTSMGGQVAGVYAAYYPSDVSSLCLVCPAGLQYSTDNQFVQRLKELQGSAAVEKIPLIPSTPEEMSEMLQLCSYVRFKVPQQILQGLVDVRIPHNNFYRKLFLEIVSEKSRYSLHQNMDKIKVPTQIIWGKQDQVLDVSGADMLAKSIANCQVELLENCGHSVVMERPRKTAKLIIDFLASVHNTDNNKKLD
In short: (§1)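 Homogenate (40 μg) of HEK-293 cells stably expressing hABHD6 or hABHD12, in […], 0.1% BSA, pH 7.6. Compound preincubated 30 min at 37 °C, then 10 μM 2-OG for 5 min at 37 °C. Tritium counted in aqueous phase; non-transfected HEK293 hydrolysis subtracted. Positive controls: WWL70 10 μM (ABHD6), THL 20 μM (ABHD12). At least two experiments in triplicate, mean ± SD.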

[3] = biological target: T4, Lysophosphatidylserine lipase ABHD12 (Homo sapiens, UniProt Q8N2K0); assay: Inhibition of human ABHD12 transfected in HEK293 cells using 2-OG as substrate preincubated for 30 mins followed by substrate addition measured after 5 mins by liquid scintillation spectroscopy; format: cell-based; in short: as §1
T4 sequence (Q8N2K0 whole entry): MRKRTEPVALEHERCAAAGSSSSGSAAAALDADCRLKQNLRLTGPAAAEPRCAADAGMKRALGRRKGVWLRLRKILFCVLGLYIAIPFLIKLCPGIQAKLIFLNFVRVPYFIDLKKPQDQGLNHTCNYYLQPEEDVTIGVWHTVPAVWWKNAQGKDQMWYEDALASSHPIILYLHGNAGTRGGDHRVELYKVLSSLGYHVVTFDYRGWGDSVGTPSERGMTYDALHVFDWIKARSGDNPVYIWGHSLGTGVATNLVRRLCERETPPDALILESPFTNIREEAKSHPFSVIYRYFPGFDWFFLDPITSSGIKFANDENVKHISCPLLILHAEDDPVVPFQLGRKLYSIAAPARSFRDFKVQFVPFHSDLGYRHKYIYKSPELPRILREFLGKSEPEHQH

Mus musculus [4] = assay: In vivo agonist activity at CB1R in BALB/c mouse assessed as induction of hypothermia at 50 mg/kg, ip measured after 1 hr by rectal measurement method; format: functional, organism-based
In short: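 Male BALB/c mice (8–10 weeks) given compound in pure DMSO intraperitoneally, 5–8 mice per group. Rectal temperature taken by thermocouple probe before dosing and 1 h after. Change is expressed as basal minus post-injection temperature. Groups compared with vehicle by Kruskal–Wallis then Mann–Whitney.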

Mus musculus [5] = assay: In vivo agonist activity at CB1R in BALB/c mouse assessed as catalepsy like behaviour at 50 mg/kg, ip measured after 1 hr by bar test; format: functional, organism-based
In short: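 Male BALB/c mice (8–10 weeks) given compound in pure DMSO intraperitoneally, 5–8 mice per group. Bar test at 1 h: forelimbs placed on a 4 cm high bar. End-point is both front limbs removed or held over 120 s. Three trials per mouse. Groups compared with vehicle by Kruskal–Wallis then Mann–Whitney.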

Mus musculus [6] = assay: In vivo agonist activity at CB1R in BALB/c mouse assessed as induction of hypolocomotion at 50 mg/kg, ip measured after 1 hr by rotarod test; format: functional, organism-based
In short: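 Male BALB/c mice (8–10 weeks) given compound in pure DMSO intraperitoneally, 5–8 mice per group. Rotarod at 6 rpm, 1 h post-dose. Read-out is latency to fall, cutoff 120 s, over three trials. Groups compared with vehicle by Kruskal–Wallis then Mann–Whitney.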

Mus musculus [7] = assay: In vivo agonist activity at CB1R in BALB/c mouse assessed as induction of analgesia at 50 mg/kg, ip measured after 1 hr by hot plate test; format: functional, organism-based
In short: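 Male BALB/c mice (8–10 weeks) given compound in pure DMSO intraperitoneally, 5–8 mice per group. Hot plate at 54–56 °C inside a Plexiglas cylinder, 1 h post-dose. Read-out is latency to first nociceptive response (paw lick or foot shake). Groups compared with vehicle by Kruskal–Wallis then Mann–Whitney.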

Structure (SMILES)	pIC50 [1]	pIC50 (Monoglyceride lipase)	pIC50 [2]	pIC50 [3]	Activity (Mus musculus [4])	Activity (Mus musculus [5])	Activity (Mus musculus [6])	Activity (Mus musculus [7])
CCCCCc1cc(O)c2c(c1)OC(C)(C)[C@@H]1CCC(C)=C[C@@H]21 [DRONABINOL]	4.36	< 4.00	4.32	4.94	Active	Active	Active	Active
CCCCCc1cc(O)c2c(c1)OC(C)(C)[C@H]1CCC(C)=C[C@@H]21	4.44	< 4.00	4.40	4.85	Active	Active	Active	Active
CCCCCc1cc(O)c2c(c1)OC(C)(C)[C@@H]1CCC(C)=C[C@H]21	< 4.10	< 4.00	4.45	4.54	–	–	–	–
